Data: ChEMBL document CHEMBL1806388, “3-(3-Phenoxybenzyl)amino-β-carboline: a novel antitumor drug targeting α-tubulin” (Bioorg Med Chem Lett, 2011)
Active and inactive are the calls of the source. The calls are words filed in the database; no cut-off is given here.

Key:
[1] = Cytotoxicity against human HeLaS3 cells after 24 to 72 hrs by MTT assay; type: functional, cell-based; details: HeLa S3
In short: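 Growth inhibition of HeLa S-3 cells measured by MTT assay; IC50 taken as the drug concentration inhibiting cell growth by 50%. Values are mean ± S.D. of four independent experiments, each run in triplicate.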

[2] = Cell cycle arrest in human HeLaS3 cells assessed as accumulation at S phase at 150 nM after 24 hrs using propidium iodide staining by flow cytometry (reference value: 19.62%); details: HeLa S3
[3] = Cell cycle arrest in human HeLaS3 cells assessed as accumulation at sub-G1 phase at 150 nM after 24 hrs using propidium iodide staining by flow cytometry (reference value: 1.51%); details: HeLa S3
[4] = Cell cycle arrest in human HeLaS3 cells assessed as accumulation at S phase at 150 nM after 12 hrs using propidium iodide staining by flow cytometry (reference value: 19.62%); details: HeLa S3
[5] = Cell cycle arrest in human HeLaS3 cells assessed as accumulation at G2/M phase at 150 nM after 24 hrs using propidium iodide staining by flow cytometry (reference value: 22.45%); details: HeLa S3
HeLa S3 [6] = experiment: Induction of apoptosis in human HeLaS3 cells assessed as chromatin condensation at 150 to 1000 nM after 48 hrs using Hoechst 33342 staining by confocal laser microscopic analysis; type: functional, cell-based
In short: (§1)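 HeLa S-3 cells treated with 0, 150, 300 or 1000 nM for 48 h, then nuclei stained with Hoechst 33342 and examined by fluorescence microscopy for chromatin condensation and fragmented nuclei.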

[7] = Cell cycle arrest in human HeLaS3 cells assessed as accumulation at G2/M phase at 150 nM after 48 hrs using propidium iodide staining by flow cytometry (reference value: 22.45%); details: HeLa S3
Homo sapiens [8] = species: Homo sapiens; experiment: Binding affinity to enolase in human HeLaS3 whole cell extract by MALDI/TOF-MS nalaysis
[9] = Cell cycle arrest in human HeLaS3 cells assessed as accumulation at G1 phase at 150 nM after 24 hrs using propidium iodide staining by flow cytometry (reference value: 56.42%); details: HeLa S3
HeLa S3 [10] = experiment: Induction of apoptosis in human HeLaS3 cells assessed as increase of activated caspase 3 level by Western blot analysis; type: functional, cell-based; details: TDE = time-dependent effect
In short: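 Cleaved caspase-3 detected by Western blot of HeLa S-3 cell extracts after 6, 12, 24 or 48 h treatment; untreated extract as control, β-actin as loading control.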

[11] = Cell cycle arrest in human HeLaS3 cells assessed as accumulation at G1 phase at 150 nM after 36 hrs using propidium iodide staining by flow cytometry (reference value: 56.42%); details: HeLa S3
[12] = Cell cycle arrest in human HeLaS3 cells assessed as accumulation at G1 phase at 150 nM after 12 hrs using propidium iodide staining by flow cytometry (reference value: 56.42%); details: HeLa S3
[13] = Cell cycle arrest in human HeLaS3 cells assessed as accumulation at sub-G1 phase at 150 nM after 48 hrs using propidium iodide staining by flow cytometry (reference value: 1.51%); details: HeLa S3
[14] = Cell cycle arrest in human HeLaS3 cells assessed as accumulation at G2/M phase at 150 nM after 36 hrs using propidium iodide staining by flow cytometry (reference value: 22.45%); details: HeLa S3
[15] = Cell cycle arrest in human HeLaS3 cells assessed as accumulation at S phase at 150 nM after 48 hrs using propidium iodide staining by flow cytometry (reference value: 19.62%); details: HeLa S3
HeLa S3 [16] = experiment: Induction of apoptosis in human HeLaS3 cells assessed as DNA fragmentation at 150 to 1000 nM after 48 hrs by electrophoresis analysis; type: functional, cell-based
In short: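 HeLa S-3 cells exposed to 0–1000 nM for 48 h; genomic DNA extracted and run on a 2% agarose gel next to a 100 bp ladder to look for fragmentation.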

[17] = Cell cycle arrest in human HeLaS3 cells assessed as accumulation at sub-G1 phase at 150 nM after 36 hrs using propidium iodide staining by flow cytometry (reference value: 1.51%); details: HeLa S3
[18] = Cell cycle arrest in human HeLaS3 cells assessed as accumulation at G1 phase at 150 nM after 48 hrs using propidium iodide staining by flow cytometry (reference value: 56.42%); details: HeLa S3
[19] = Cell cycle arrest in human HeLaS3 cells assessed as accumulation at S phase at 150 nM after 36 hrs using propidium iodide staining by flow cytometry (reference value: 19.62%); details: HeLa S3
Homo sapiens [20] = species: Homo sapiens; experiment: Binding affinity to alpha-tubulin in human HeLaS3 whole cell extract by MALDI/TOF-MS nalaysis
[21] = Cell cycle arrest in human HeLaS3 cells assessed as accumulation at G2/M phase at 150 nM after 12 hrs using propidium iodide staining by flow cytometry (reference value: 22.45%); details: HeLa S3
HeLa S3 [22] = experiment: Induction of apoptosis in human HeLaS3 cells assessed as fragmented nuclei at 150 to 1000 nM after 48 hrs using Hoechst 33342 staining by confocal laser microscopic analysis; type: functional, cell-based; in short: as §1
[23] = Cell cycle arrest in human HeLaS3 cells assessed as accumulation at sub-G1 phase at 150 nM after 12 hrs using propidium iodide staining by flow cytometry (reference value: 1.51%); details: HeLa S3

For `COc1ccc(CNc2cc3c(cn2)[nH]c2ccccc23)cc1`, the IC50 [1] was 20 µM.

With `c1ccc(Oc2ccc(CNc3cc4c(cn3)[nH]c3ccccc34)cc2)cc1` the IC50 [1] was 1.2 µM.

In the case of `c1ccc(-c2ccccc2CNc2cc3c(cn2)[nH]c2ccccc23)cc1`, the IC50 [1] is reported as 3 µM.

`Clc1ccccc1CNc1nccc2c1[nH]c1ccccc12` showed an IC50 [1] of 19 µM.

`Cc1ccc(CNc2cc3c(cn2)[nH]c2ccccc23)cc1` showed an IC50 [1] of 6.2 µM.

In the case of `COc1cccc(CNc2cc3c(cn2)[nH]c2ccccc23)c1OC`, the IC50 [1] is reported as 3.2 µM.

`Cc1cccc(CNc2cc3c(cn2)[nH]c2ccccc23)c1` showed an IC50 [1] of 0.21 µM.

`c1ccc(-c2ccc(CNc3cc4c(cn3)[nH]c3ccccc34)cc2)cc1` gave an IC50 [1] greater than 30 µM.

Compound `Oc1ccccc1CNc1nccc2c1[nH]c1ccccc12` has an IC50 [1] of 19 µM.

Work on `COc1ccc(OC)c(CNc2cc3c(cn2)[nH]c2ccccc23)c1` yielded an IC50 [1] of 6.1 µM.

Compound `Clc1cccc(CNc2nccc3c2[nH]c2ccccc23)c1` has an IC50 [1] of 20 µM.

With `COc1cccc(CNc2nccc3c2[nH]c2ccccc23)c1` the IC50 [1] was 24 µM.

With `c1ccc(Oc2cccc(CNc3cc4c(cn3)[nH]c3ccccc34)c2)cc1` the Activity [2] was 15.9%, the Activity [3] was 32.7% and the Activity [4] was 15.4%. The Activity [5] was 30%, the Activity (HeLa S3 [6]) was “Active” and the Activity [7] was 9.52%. The Activity (Homo sapiens [8]) was “Active”, the Activity [9] was 21.2% and the Activity (HeLa S3 [10]) was “tde”. For the same compound, the Activity [11] was 19%, the IC50 [1] was 0.074 µM and the Activity [12] was 8.4%. For the same compound, the Activity [13] was 50.1%, the Activity [14] was 19.2% and the Activity [15] was 20.2%. For the same compound, the Activity (HeLa S3 [16]) was “Active”, the Activity [17] was 43.5% and the Activity [18] was 18.4%. The Activity [19] was 15.6%, the Activity (Homo sapiens [20]) was “Active” and the Activity [21] was 65.9%. For the same compound, the Activity (HeLa S3 [22]) was “Active” and the Activity [23] was 9.72%.

`COc1cc(CNc2cc3c(cn2)[nH]c2ccccc23)cc(OC)c1` showed an IC50 [1] of 1.7 µM.

For `COc1ccc(CNc2cc3c(cn2)[nH]c2ccccc23)c(OC)c1OC`, the IC50 [1] was 4 µM.

With `Cc1ccccc1CNc1cc2c(cn1)[nH]c1ccccc12` the IC50 [1] was 0.3 µM.

`COc1cc(CNc2cc3c(cn2)[nH]c2ccccc23)cc(OC)c1OC` gave an IC50 [1] of 0.22 µM.

`Oc1ccccc1CNc1cc2c(cn1)[nH]c1ccccc12` gave an IC50 [1] of 28 µM.

With `Oc1ccc(CNc2cc3c(cn2)[nH]c2ccccc23)cc1` the IC50 [1] was 1.7 µM.

With `COc1ccc(CNc2cc3c(cn2)[nH]c2ccccc23)c(OC)c1` the IC50 [1] was 4.8 µM.

`FC(F)(F)c1ccccc1CNc1cc2c(cn1)[nH]c1ccccc12` gave an IC50 [1] of 6.7 µM.

`Cc1ccc(CNc2nccc3c2[nH]c2ccccc23)cc1` showed an IC50 [1] of 26 µM.

`COc1ccccc1CNc1cc2c(cn1)[nH]c1ccccc12` showed an IC50 [1] of 0.8 µM.

`O=[N+]([O-])c1cccc(CNc2cc3c(cn2)[nH]c2ccccc23)c1` showed an IC50 [1] greater than 30 µM.

For `c1ccc(Oc2ccc(CNc3nccc4c3[nH]c3ccccc34)cc2)cc1`, the IC50 [1] was 15 µM.

In the case of `Clc1cccc(CNc2cc3c(cn2)[nH]c2ccccc23)c1`, the IC50 [1] is reported as 0.83 µM.

In the case of `O=[N+]([O-])c1ccccc1CNc1cc2c(cn1)[nH]c1ccccc12`, the IC50 [1] is reported as 14 µM.

For `Cc1ccccc1CNc1nccc2c1[nH]c1ccccc12`, the IC50 [1] was 13 µM.

`COc1ccc(CNc2cc3c(cn2)[nH]c2ccccc23)cc1OC` showed an IC50 [1] greater than 100 µM.

With `Clc1ccc(CNc2nccc3c2[nH]c2ccccc23)cc1Cl` the IC50 [1] was 20 µM.

With `COc1ccc(CNc2nccc3c2[nH]c2ccccc23)cc1` the IC50 [1] was 22 µM.

In the case of `COc1cccc(OC)c1CNc1cc2c(cn1)[nH]c1ccccc12`, the IC50 [1] is reported as 2.3 µM.

Compound `COc1cccc(CNc2cc3c(cn2)[nH]c2ccccc23)c1` has an IC50 [1] of 0.79 µM.

`Clc1ccccc1CNc1cc2c(cn1)[nH]c1ccccc12` showed an IC50 [1] of 1 µM.

For `c1ccc(CNc2nccc3c2[nH]c2ccccc23)cc1`, the IC50 [1] was 24 µM.

Work on `Clc1ccc(CNc2cc3c(cn2)[nH]c2ccccc23)cc1` yielded an IC50 [1] of 6.1 µM.

With `Clc1ccc(CNc2nccc3c2[nH]c2ccccc23)cc1` the IC50 [1] was 18 µM.

With `Cc1cccc(CNc2nccc3c2[nH]c2ccccc23)c1` the IC50 [1] was 22 µM.

Compound `FC(F)(F)c1cccc(CNc2cc3c(cn2)[nH]c2ccccc23)c1` has an IC50 [1] of 3.1 µM.

For `c1ccc(COc2cccc(CNc3cc4c(cn3)[nH]c3ccccc34)c2)cc1`, the IC50 [1] was 0.38 µM.

In the case of `c1ccc(CNc2cc3c(cn2)[nH]c2ccccc23)cc1`, the IC50 [1] is reported as 0.11 µM.

Compound `Oc1cccc(CNc2cc3c(cn2)[nH]c2ccccc23)c1` has an IC50 [1] of 0.92 µM.

`COc1ccccc1CNc1nccc2c1[nH]c1ccccc12` gave an IC50 [1] of 15 µM.

Work on `c1ccc(Oc2cccc(CNc3nccc4c3[nH]c3ccccc34)c2)cc1` yielded an IC50 [1] of 2.3 µM.

Compound `FC(F)(F)c1ccc(CNc2cc3c(cn2)[nH]c2ccccc23)cc1` has an IC50 [1] of 47 µM.
